From ChEMBL document CHEMBL5058577, “EUbOPEN Chemogenomics Library 2 (Multiplex)” (2022)

Tested on: HEK-293T
Assay: Multiplex assay against HEK293T
Type: toxicity, cell-based
Conditions: human
Outline: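 On a CQ1 microscope at 37°C and 5% CO2, live cells were imaged after compound addition. They had been stained at seeding with Hoechst33342, BioTracker Green Microtubule Cytoskeleton Dye, MitoTracker Red and Annexin V Alexa Fluor 680. CellPathfinder machine-learning gating assigned cells to Hoechst high-intensity objects or normal cells, normal cells to healthy, pyknosed or fragmented nuclei, and pyknosed cells to mitotic or apoptotic. Tubulin, mitochondrial-mass and membrane-permeability phenotypes are per cents of healthy-nucleus cells.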

[1] = 12 h, 1 µM, compound concentration 1 uM, replicate 1
[2] = 12 h, 1 µM, compound concentration 1 uM, replicate 2
[3] = 12 h, 10 µM, compound concentration 10 uM, replicate 1
[4] = 12 h, 10 µM, compound concentration 10 uM, replicate 2
[5] = 24 h, 1 µM, compound concentration 1 uM, replicate 1
[6] = 24 h, 1 µM, compound concentration 1 uM, replicate 2
[7] = 24 h, 10 µM, compound concentration 10 uM, replicate 1
[8] = 24 h, 10 µM, compound concentration 10 uM, replicate 2
[9] = 48 h, 1 µM, compound concentration 1 uM, replicate 1
[10] = 48 h, 1 µM, compound concentration 1 uM, replicate 2
[11] = 48 h, 10 µM, compound concentration 10 uM, replicate 1
[12] = 48 h, 10 µM, compound concentration 10 uM, replicate 2

Cc1nc2ccc(Oc3ccc(F)cc3)cc2c(=O)n1C[C@H]1CCCN(C(C)C)C1.Cl
Population Apoptotic (%) [1]: 40% | Population Fragmented Nuclei (%) [1]: 7% | Population Healthy Nuclei (%) [1]: 80% | Population Hoechst High Intensity Objects (%) [1]: 6% | Population Membrane Permeable-Phenotype (%) [1]: 0% | Population Mitochondria Different-Phenotype (%) [1]: 50% | Population Mitotic Cells (%) [1]: 60% | Population Normal (%) [1]: 93% | Population Pyknosed Nuclei (%) [1]: 11% | Population Tubulin-Different-Phenotype (%) [1]: 42% | Total Cell Count [1]: 381 | Population Apoptotic (%) [2]: 61% | Population Fragmented Nuclei (%) [2]: 5% | Population Healthy Nuclei (%) [2]: 70% | Population Hoechst High Intensity Objects (%) [2]: 27% | Population Mitochondria Different-Phenotype (%) [2]: 69% | Population Mitotic Cells (%) [2]: 38% | Population Normal (%) [2]: 72% | Population Pyknosed Nuclei (%) [2]: 24% | Population Tubulin-Different-Phenotype (%) [2]: 34% | Total Cell Count [2]: 204 | Population Apoptotic (%) [3]: 54% | Population Fragmented Nuclei (%) [3]: 7% | Population Healthy Nuclei (%) [3]: 78% | Population Hoechst High Intensity Objects (%) [3]: 17% | Population Membrane Permeable-Phenotype (%) [3]: 0% | Population Mitochondria Different-Phenotype (%) [3]: 81% | Population Mitotic Cells (%) [3]: 45% | Population Normal (%) [3]: 82% | Population Pyknosed Nuclei (%) [3]: 13% | Population Tubulin-Different-Phenotype (%) [3]: 76% | Total Cell Count [3]: 405 | Population Apoptotic (%) [4]: 61% | Population Fragmented Nuclei (%) [4]: 8% | Population Healthy Nuclei (%) [4]: 74% | Population Hoechst High Intensity Objects (%) [4]: 20% | Population Mitochondria Different-Phenotype (%) [4]: 94% | Population Mitotic Cells (%) [4]: 38% | Population Normal (%) [4]: 79% | Population Pyknosed Nuclei (%) [4]: 17% | Population Tubulin-Different-Phenotype (%) [4]: 73% | Total Cell Count [4]: 310 | Population Apoptotic (%) [5]: 31% | Population Fragmented Nuclei (%) [5]: 11% | Population Healthy Nuclei (%) [5]: 80% | Population Hoechst High Intensity Objects (%) [5]: 4% | Population Membrane Permeable-Phenotype (%) [5]: 0% | Population Mitochondria Different-Phenotype (%) [5]: 36% | Population Mitotic Cells (%) [5]: 68% | Population Normal (%) [5]: 95% | Population Pyknosed Nuclei (%) [5]: 8% | Population Tubulin-Different-Phenotype (%) [5]: 27% | Total Cell Count [5]: 553 | Population Apoptotic (%) [6]: 37% | Population Healthy Nuclei (%) [6]: 72% | Population Hoechst High Intensity Objects (%) [6]: 22% | Population Mitochondria Different-Phenotype (%) [6]: 52% | Population Mitotic Cells (%) [6]: 62% | Population Normal (%) [6]: 77% | Population Pyknosed Nuclei (%) [6]: 16% | Population Tubulin-Different-Phenotype (%) [6]: 20% | Total Cell Count [6]: 281 | Population Apoptotic (%) [7]: 49% | Population Fragmented Nuclei (%) [7]: 10% | Population Healthy Nuclei (%) [7]: 73% | Population Hoechst High Intensity Objects (%) [7]: 12% | Population Membrane Permeable-Phenotype (%) [7]: 3% | Population Mitochondria Different-Phenotype (%) [7]: 67% | Population Mitotic Cells (%) [7]: 50% | Population Normal (%) [7]: 87% | Population Pyknosed Nuclei (%) [7]: 15% | Population Tubulin-Different-Phenotype (%) [7]: 70% | Total Cell Count [7]: 525 | Population Apoptotic (%) [8]: 68% | Population Fragmented Nuclei (%) [8]: 11% | Population Healthy Nuclei (%) [8]: 75% | Population Hoechst High Intensity Objects (%) [8]: 23% | Population Membrane Permeable-Phenotype (%) [8]: 0% | Population Mitochondria Different-Phenotype (%) [8]: 88% | Population Mitotic Cells (%) [8]: 31% | Population Normal (%) [8]: 76% | Population Pyknosed Nuclei (%) [8]: 12% | Population Tubulin-Different-Phenotype (%) [8]: 68% | Total Cell Count [8]: 334 | Population Apoptotic (%) [9]: 27% | Population Fragmented Nuclei (%) [9]: 19% | Population Healthy Nuclei (%) [9]: 75% | Population Hoechst High Intensity Objects (%) [9]: 1% | Population Membrane Permeable-Phenotype (%) [9]: 1% | Population Mitochondria Different-Phenotype (%) [9]: 22% | Population Mitotic Cells (%) [9]: 72% | Population Normal (%) [9]: 98% | Population Pyknosed Nuclei (%) [9]: 5% | Population Tubulin-Different-Phenotype (%) [9]: 14% | Total Cell Count [9]: 901 | Population Apoptotic (%) [10]: 60% | Population Fragmented Nuclei (%) [10]: 13% | Population Healthy Nuclei (%) [10]: 80% | Population Hoechst High Intensity Objects (%) [10]: 7% | Population Membrane Permeable-Phenotype (%) [10]: 0% | Population Mitochondria Different-Phenotype (%) [10]: 36% | Population Mitotic Cells (%) [10]: 39% | Population Normal (%) [10]: 92% | Population Pyknosed Nuclei (%) [10]: 6% | Total Cell Count [10]: 380 | Population Apoptotic (%) [11]: 47% | Population Fragmented Nuclei (%) [11]: 15% | Population Healthy Nuclei (%) [11]: 74% | Population Hoechst High Intensity Objects (%) [11]: 11% | Population Membrane Permeable-Phenotype (%) [11]: 2% | Population Mitochondria Different-Phenotype (%) [11]: 60% | Population Mitotic Cells (%) [11]: 52% | Population Normal (%) [11]: 88% | Population Pyknosed Nuclei (%) [11]: 9% | Population Tubulin-Different-Phenotype (%) [11]: 62% | Total Cell Count [11]: 754 | Population Apoptotic (%) [12]: 67% | Population Fragmented Nuclei (%) [12]: 17% | Population Healthy Nuclei (%) [12]: 72% | Population Hoechst High Intensity Objects (%) [12]: 22% | Population Membrane Permeable-Phenotype (%) [12]: 0% | Population Mitochondria Different-Phenotype (%) [12]: 69% | Population Mitotic Cells (%) [12]: 32% | Population Normal (%) [12]: 78% | Population Tubulin-Different-Phenotype (%) [12]: 58% | Total Cell Count [12]: 459
